MT stabilize HCS: microtubule stabilizers in HeLa cells, primary screen, imaging, high-content imaging; HeLa tubulin immunostaining HCS, 24 h; share of cells brighter than vehicle mean+2SD; % tubulin-high responders, % at 10 µM; 200,000 compounds, 0.83% hits;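 active = plate Z-score above 3 for both tubulin-high and condensed-nucleus cell shares, with cell loss under 80%, at 10 µM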;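 also: anti alpha tubulin signal scored within the nucleus-defined area of each cell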
Autophagy mod: autophagy modulators in MEF cells, primary screen, imaging, high-content, MEF GFP-LC3; MEF GFP-LC3 puncta imaging; test concentration mostly 10 µM; calls only at 10 µM (by protocol); 190,000 compounds, 0.98% hits; AID 463193, 2010;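 active = percentage of spot-positive cells more than 3 SD above its plate mean, without a fluorescence outlier flag or 80% toxicity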;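 also: spot-positive cell cutoff set from DMSO-treated cells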
Insulin prom up: insulin promoter activators in MIN6 cells, imaging, high-content screening, mouse beta cells; MIN6 insulin promoter-GFP reporter; active compounds read high; z-score at 5 µM; 190,000 compounds, 0.3% hits; AID 1625, 2009;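 active = z-score above 3 at 5 µM with at least 500 cells counted in the well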
bCat nuc transl: modulators of beta-catenin nuclear translocation, primary screen, imaging, HeLa cells, immunofluorescence, high-content; nuclear translocation activity, % at 5 µM; AID 1665, 2009; 190,000 compounds, 0.3% hits;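 active = nuclear translocation activity above 50% at 5 µM, with a well cell count of 50 or more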;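 also: per-cell ratio of nuclear to cytoplasmic median beta-catenin stain intensity; plate controls were DMSO negative control for no effect and GSK-3 inhibitor IX positive control for full effect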
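test system = HeLa cells, endogenous beta-catenin | dosing = single 5 µM dose plus 0.02–20 µM confirmation series | times = compound treatment 24 h, 37°C, 5% CO2 | technique = beta-catenin immunofluorescence imaging with DAPI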
The depositor's hits bear a star. Hits are enriched below; roughly 1.9% of the tested compounds scored in any of these assays.

Results for CCOCCCNC(=O)CCSc1ccc(C)cc1 ?
MT stabilize HCS: 3; Autophagy mod: inactive; bCat nuc transl: 0

What do the screens show for `Cc1ccc(C=Nc2ccccc2C(N)=O)s1`?
MT stabilize HCS: 22*; Autophagy mod: inactive; bCat nuc transl: 27

What do the screens show for `Cc1ccc(C(=O)c2cc([N+](=O)[O-])ccc2N2CCN(C)CC2)cc1`?
MT stabilize HCS: 41*; Autophagy mod: inactive; Insulin prom up: -1.1; bCat nuc transl: 71*

Results for CC1SC(C)C(=O)N(CC(=O)NCc2ccc(F)cc2)C1=O (stereo not drawn) ?
MT stabilize HCS: 5; Autophagy mod: inactive; Insulin prom up: 0.09; bCat nuc transl: -2

How did Cc1ccc(/C=N/NC(=O)c2ccc3c(c2)OCCO3)s1 do in these assays?
Insulin prom up: 0.71; bCat nuc transl: 66*

How did Cc1cccc(C)c1-n1c(C)cc(/C=N\Nc2ccc([N+](=O)[O-])cn2)c1C do in these assays?
MT stabilize HCS: 1; Autophagy mod: active; bCat nuc transl: -17

What do the screens show for `O=C(c1nn2c(C(F)(F)F)cc(-c3cccs3)nc2c1Br)N1CCCc2ccccc21`?
MT stabilize HCS: 6; Autophagy mod: inactive; Insulin prom up: -0.05

What do the screens show for `Clc1ccccc1-c1nc2ccccc2c2nc3ccccc3n12`?
MT stabilize HCS: 2; Autophagy mod: active; Insulin prom up: -0.18; bCat nuc transl: 4

How did COc1ccc2[nH]cc(CCNS(=O)(=O)c3ccc(NC(C)=O)cc3)c2c1 do in these assays?
MT stabilize HCS: 3; Autophagy mod: active; Insulin prom up: 0.15; bCat nuc transl: -2

Results for Cc1ccc(S(=O)(=O)C(C#N)c2nc3ccccc3nc2N2CCC(C)CC2)cc1 (stereo not drawn) ?
MT stabilize HCS: 3; Autophagy mod: inactive; Insulin prom up: 3.8*; bCat nuc transl: -2

What do the screens show for `COC(=O)c1cn(C(=O)OC)c2ccccc12`?
MT stabilize HCS: 4; Autophagy mod: inactive; bCat nuc transl: 2

What do the screens show for `CCN(CC)c1ccc(NC(=O)c2cc(Cl)ccc2OC)cc1`?
MT stabilize HCS: 2; Autophagy mod: inactive; Insulin prom up: -0.39

Results for COC(=O)c1ccc2c(=O)n(CC3CCCO3)c(SCC(=O)Nc3ccccc3OC)nc2c1 (stereo not drawn) ?
MT stabilize HCS: 6; Autophagy mod: active; Insulin prom up: -0.62; bCat nuc transl: 0

Results for CC(C)c1ccc(NC(=O)c2cccc(Br)c2)cc1 ?
MT stabilize HCS: 2; Autophagy mod: inactive; Insulin prom up: 0.13

What do the screens show for `C/C(=N\NC(=O)CC1N=C(Cc2ccccc2)NNC1=O)c1ccc(Br)cc1` (stereo not drawn)?
Insulin prom up: 0.36; bCat nuc transl: 0

What do the screens show for `Cc1nn(-c2ccccc2)c2sc(C(=O)N(CC(=O)NC3CCCC3)Cc3ccco3)cc12`?
MT stabilize HCS: 40*; Autophagy mod: inactive; Insulin prom up: -0.69; bCat nuc transl: -2

Results for Cc1ccc(C(=O)CSc2nc(-c3ccccc3)ccc2C#N)cc1 ?
MT stabilize HCS: 6; Autophagy mod: active; Insulin prom up: 2.8; bCat nuc transl: -2

What do the screens show for `COc1ccc(-c2nc(NC(=O)c3n[nH]c(=O)c4ccccc34)sc2C)cc1`?
MT stabilize HCS: 3; Autophagy mod: inactive; Insulin prom up: -1.7

Results for Cc1ccc(C2C3CN(C(C)C)CC=C3C(C#N)=C(N)C2(C#N)C#N)cc1 (stereo not drawn) ?
Insulin prom up: 10*

How did CCn1c(=O)cc(SCC(=O)NCCCN2CCN(c3ccccc3F)CC2)c2ccccc21 do in these assays?
MT stabilize HCS: 4; Autophagy mod: active; Insulin prom up: -2.8; bCat nuc transl: 3

Results for C=C(C)COc1ccc2c(CC)cc(=O)oc2c1 ?
MT stabilize HCS: 3; Autophagy mod: inactive; Insulin prom up: 0.8; bCat nuc transl: 0

What do the screens show for `Cc1cc(C)c(OCC(=O)N/N=C/c2ccc3c(c2)OCO3)c(C)c1`?
MT stabilize HCS: 26*; Autophagy mod: inactive; bCat nuc transl: 26

How did CC(C)N(C(=O)c1ccc2nc(-c3ccccc3)c(-c3ccccc3)nc2c1)C(C)C do in these assays?
MT stabilize HCS: 3; Autophagy mod: inactive; bCat nuc transl: -1

Results for O=C1c2cccc3c(N4CCCCC4)ccc(c23)C(=O)N1c1ccc(O)cc1 ?
MT stabilize HCS: 8; Autophagy mod: active; Insulin prom up: 6.1*; bCat nuc transl: 1

What do the screens show for `COc1cc(CNCCO)cc(Cl)c1OCc1ccc(Cl)cc1Cl`?
MT stabilize HCS: 30; Autophagy mod: active; bCat nuc transl: 7

What do the screens show for `Cn1cnnc1SCC(=O)NC1CCCCC1`?
MT stabilize HCS: 4; Autophagy mod: inactive; Insulin prom up: -0.1; bCat nuc transl: 0

How did Cc1cc(S(=O)(=O)Nc2ccc(N(C)C)cc2)c(C)s1 do in these assays?
MT stabilize HCS: 2; Autophagy mod: inactive; bCat nuc transl: -4

Results for CCC(C)N(CC(=O)Nc1cccc(C)c1C)C(=O)CCl (stereo not drawn) ?
MT stabilize HCS: 18; Autophagy mod: active; Insulin prom up: 0.22; bCat nuc transl: 7

What do the screens show for `COC(=O)c1sc2ccccc2c1-n1cccc1C(=O)C(=O)Nc1ccc(C)cc1`?
MT stabilize HCS: 32*; Autophagy mod: inactive

Results for Cn1nc(-c2ccc(Cl)cc2)nc2c(=O)n(C)c(=O)nc1-2 ?
MT stabilize HCS: 15*; Autophagy mod: inactive; Insulin prom up: -0.4; bCat nuc transl: -1

How did CCn1c(-c2ccc(F)cc2)cnc1SCC(=O)N1CCCCC1C (stereo not drawn) do in these assays?
MT stabilize HCS: 3; Autophagy mod: inactive; Insulin prom up: -0.29; bCat nuc transl: -1

Results for CC(=O)Oc1c(/C=C(\C#N)C(N)=O)[nH]c2ccccc12 ?
MT stabilize HCS: 5; Autophagy mod: inactive; Insulin prom up: 0.58

Results for CC(=Nc1ccc(C)cc1C)c1sc2ccccc2c1O ?
MT stabilize HCS: 2; Autophagy mod: inactive; Insulin prom up: 4*; bCat nuc transl: -6

What do the screens show for `COc1ccc(C(=O)OCC(=O)NCCN2C(=O)CSC2=O)cc1`?
MT stabilize HCS: 2; Autophagy mod: inactive; Insulin prom up: 0.14; bCat nuc transl: -3

How did Cc1ccc2cn[nH]c2c1[N+](=O)[O-] do in these assays?
MT stabilize HCS: 2; Autophagy mod: inactive; Insulin prom up: -0.61; bCat nuc transl: -1

How did Cc1ccc([N+](=O)[O-])c(C(=O)N/N=C/c2cccnc2)c1 do in these assays?
Insulin prom up: 0.42; bCat nuc transl: 0

High-throughput results: PubChem, several laboratories
